We go through 14 compounds from PubChem BioAssay.

A short description of assay [1]: Her2 expression decrease, cell viability multiplex – SKBR3 breast tumor cells, AlphaScreen, ATP viability, primary screen (AID 461;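 active means Her2 level under about 52% in both replicate screens, with viability over 70% of control, limit read from the data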;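 on Her2 level: lower value means less Her2 protein in the cells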;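 on viability: percent of carrier control wells set as 100% viability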). The conditions noted are these: SKBR3 Her2 protein level, 18-24 h, measured here: SKBR3 viability, ATP luminescence, at 10 µM. On the technique in general: Alpha assays give light when donor and acceptor beads are brought close together.

For assay [2], the target named is Receptor tyrosine-protein kinase erbB-2 (Homo sapiens) (UniProt P04626). Described as above. The conditions noted are these: 18-24 h, at 10 µM, stronger effect = lower value.
Assay [3] can be described thus: reduced viability of SK-BR-3 breast cancer cells – cell-based, 24 h, human, pilot screen (AID 572;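 active means viability at or below 10% of carrier control in both of two separate runs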;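 further: compound exposure lasted between 18 and 24 h rather than exactly 24 h; 100% = carrier-treated control wells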). The conditions noted are these: SK-BR-3 viability, CellTiter-Glo luminescence, at 10 µM, stronger effect = lower value.
Assay [4] can be described thus: HUVEC growth inhibition – cell-based, human, primary screen (AID 575;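 active means viability at or below 30% in both replicate assays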;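 further: 100% = median of untreated cell wells with 0.1% DMSO on each plate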). The conditions noted are these: HUVEC proliferation, CellTiter-Glo luminescence, 72 h; at 10 µM; stronger effect = lower value. Summed up: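 Test system: primary human umbilical vein endothelial cells; medium: endothelial basal medium with 2% FBS plus growth supplements; dosing: 10 µM compound only; times: 72 h treatment at 37 °C; signal: CTG luminescence; read-out: % viability relative to median vehicle-well signal on each plate; control set: vehicle and MePR control wells; plate: 384-well, collagen-coated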

Assay [5] in a line: H69AR cell proliferation blockers – human, duplicate replicates, primary screen (AID 580).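 Further: 100% = mean luminescence of untreated wells and 0% = no signal.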 Particulars: H69AR lung tumor cells viability, ATP luminescence, 72 h; at 10 µM; stronger effect = lower value.
The nature of assay [6]: MRP1 drug-resistance reversers in H69AR cells – cell-based, doxorubicin co-treatment, pilot screen (AID 601;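 active means viability loss from added drug above about 55%, and viability with drug at most 40%, in both replicates, limit read from the data, passing the limit was not always enough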). The conditions noted are these: CellTiter-Glo, 72 h, at 10 µM; for differential viability (reversal): stronger effect = higher value.
Assay [7] in a line: yeast transport mutant growth inhibition pilot in 384-well plates, post-Golgi transport modulator project (AID 636; in the data active means inhibition above about 31%). The conditions noted are these: absorbance 615 nm, about 18 h, stronger effect = higher value.
Assay [8] can be described thus: growth suppression of yeast trafficking mutant, preliminary HTS, modulators of trafficking downstream of Golgi apparatus project, 1536-format plate, OD 615 nm (AID 637; in the data active means inhibition above about 30%). The conditions noted are these: yeast transport mutant growth, absorbance 615 nm, 18 h; stronger effect = higher value.
Where [9] appears, read: H69AR cells + 2 uM doxorubicin, measured here: viability with 2 uM doxorubicin, stronger effect = lower value.
Where [10] appears, read: H69AR cells, compound alone cytotoxicity.

The source made the active and inactive calls.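 How the source made its calls, unless noted: active means viability at or under a set limit in both replicates, limit being median viability minus 3 SD (cut at about 48% in these data, passing the limit was not always enough); inconclusive means at or under the limit in just one replicate; inactive means at or above the limit in both replicates.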

Chain of Receptor tyrosine-protein kinase erbB-2 (Homo sapiens) (P04626 whole entry, looked up): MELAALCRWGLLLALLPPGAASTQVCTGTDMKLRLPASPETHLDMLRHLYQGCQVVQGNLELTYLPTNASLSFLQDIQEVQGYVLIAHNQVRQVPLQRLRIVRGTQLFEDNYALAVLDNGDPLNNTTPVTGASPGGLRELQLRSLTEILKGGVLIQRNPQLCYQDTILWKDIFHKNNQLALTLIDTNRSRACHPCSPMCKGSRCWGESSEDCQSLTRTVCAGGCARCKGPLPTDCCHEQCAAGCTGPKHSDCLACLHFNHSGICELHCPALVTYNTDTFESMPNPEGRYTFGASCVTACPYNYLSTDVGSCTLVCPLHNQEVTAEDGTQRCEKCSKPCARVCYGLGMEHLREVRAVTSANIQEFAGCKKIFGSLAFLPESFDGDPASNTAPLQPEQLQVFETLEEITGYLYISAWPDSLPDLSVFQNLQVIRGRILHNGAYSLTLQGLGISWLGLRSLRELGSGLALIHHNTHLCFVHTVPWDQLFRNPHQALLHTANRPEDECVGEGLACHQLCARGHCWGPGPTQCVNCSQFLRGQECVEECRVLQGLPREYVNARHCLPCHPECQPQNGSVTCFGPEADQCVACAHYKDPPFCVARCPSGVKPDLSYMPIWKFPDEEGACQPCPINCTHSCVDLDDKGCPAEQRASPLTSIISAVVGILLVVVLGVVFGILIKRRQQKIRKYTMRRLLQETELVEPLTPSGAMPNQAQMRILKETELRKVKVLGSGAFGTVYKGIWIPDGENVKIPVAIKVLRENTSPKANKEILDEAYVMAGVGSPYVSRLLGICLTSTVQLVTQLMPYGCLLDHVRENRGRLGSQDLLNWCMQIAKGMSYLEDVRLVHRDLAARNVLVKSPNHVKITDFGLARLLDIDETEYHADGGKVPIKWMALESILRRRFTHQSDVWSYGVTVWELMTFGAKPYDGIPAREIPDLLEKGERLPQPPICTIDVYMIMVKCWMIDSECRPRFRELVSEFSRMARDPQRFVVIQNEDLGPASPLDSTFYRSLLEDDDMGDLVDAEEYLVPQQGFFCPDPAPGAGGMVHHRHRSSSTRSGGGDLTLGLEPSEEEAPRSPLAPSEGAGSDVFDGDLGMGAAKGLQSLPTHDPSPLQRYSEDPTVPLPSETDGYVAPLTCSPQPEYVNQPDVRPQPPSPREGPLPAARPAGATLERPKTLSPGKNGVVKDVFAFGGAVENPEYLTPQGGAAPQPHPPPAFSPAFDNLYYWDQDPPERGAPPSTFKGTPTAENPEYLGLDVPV

As usually defined, the viability is a read-out of living cells in per cent, often relative to untreated cells. In general, inhibition refers to the drop in the measured response relative to a control, in per cent. In the case of `CCn1c(SC)nc2c(c1=O)SC(C)C2` (stereo not given), the viability is 111% in assay [1]; 111% (inactive) in assay [3]; 113% (inactive) in assay [4]; 98.4% (inactive) in assay [5]; 81.2% in assay [6] (setting [9]); 98.4% in assay [6] (setting [10]). Further, in assay [2], the Her2 level was 110% (inactive). The differential viability (reversal) in assay [6] (H69AR cells + 2 uM doxorubicin) was 17.2% (inactive). Also, the inhibition was -4.67% (inactive) in assay [7] and 1.8% (inactive) in assay [8].

For the compound `O=C(c1c(F)cccc1F)N(Cc1ccccn1)C1CCCC1`, the viability in assay [1] is 78%; in assay [3], 78% (inactive); in assay [4] it was 106% (inactive); in assay [5] it was 93.6% (inactive); in assay [6] (setting [9]), 88.9%; in assay [6] (setting [10]), 93.6%. For the same compound, the Her2 level in assay [2] is 108% (inactive). Also, the differential viability (reversal) in assay [6] (H69AR cells + 2 uM doxorubicin) was 4.68% (inactive). Besides, the values for the inhibition in assay [7] and in assay [8] were 3.6% (inactive) and 26.3% (inactive), respectively.

Turning to `CC(C)Cn1c(=O)c(C(=O)Nc2ccccc2S(N)(=O)=O)c(O)c2ccccc21`, the viability in assay [1] is 118%; in assay [3] it was 118% (inactive); in assay [4] it was 62.9% (inactive); in assay [5], 16.1% (active); in assay [6] (setting [9]), 27.5%; in assay [6] (setting [10]) it was 16.1%. For the same compound, the Her2 level in assay [2] was 91.5% (inactive). In addition, the differential viability (reversal) in assay [6] (H69AR cells + 2 uM doxorubicin) is -11.4% (inactive). For the same compound, the inhibition in assay [7] is 10.3% (inactive); in assay [8], 8.67% (inactive).

On to `CCN(CC)C(=O)C1CCCN(Cc2ccc(N(C)C)cc2)C1` (stereo not given), for which the viability in assay [1] was 90.5%; in assay [3], 90.5% (inactive); in assay [4], 100% (inactive); in assay [5], 89.5% (inactive); in assay [6] (setting [9]), 93%; in assay [6] (setting [10]), 89.5%. Moreover, the Her2 level in assay [2] was 96.5% (inactive). The differential viability (reversal) in assay [6] (H69AR cells + 2 uM doxorubicin) is -3.46% (inactive). Further, the inhibition is -1.82% (inactive) in assay [7] and -4.75% (inactive) in assay [8].

`COc1ccccc1C(=O)N1CCN=C1SCc1cccnc1`: the viability in assay [1] is 102%; in assay [3] it was 102% (inactive); in assay [4], 97.5% (inactive); in assay [5], 96.8% (inactive); in assay [6] (setting [9]) it was 85.3%; in assay [6] (setting [10]), 96.8%. Further, the Her2 level in assay [2] is 103% (inactive). In addition, the differential viability (reversal) in assay [6] (H69AR cells + 2 uM doxorubicin) is 11.6% (inactive). The values for the inhibition in assay [7] and in assay [8] were -3.65% (inactive) and -2.06% (inactive), respectively.

For `CCOC(=O)c1ccc(NC(=O)CSc2ncccn2)cc1`, the viability is 104% in assay [1]; 104% (inactive) in assay [3]; 85.9% (inactive) in assay [4]; 96.9% (inactive) in assay [5]; 94.5% in assay [6] (setting [9]); 96.9% in assay [6] (setting [10]). For the same compound, the Her2 level in assay [2] is 112% (inactive). The differential viability (reversal) in assay [6] (H69AR cells + 2 uM doxorubicin) is 2.45% (inactive). Besides, the inhibition in assay [7] is -0.53% (inactive); in assay [8], 4.26% (inactive).

As to `OC(COc1ccc2ccccc2c1)CN1CCOCC1` (stereo not given), the viability in assay [1] is 98.5%; in assay [3], 98.5% (inactive); in assay [4], 82.6% (inactive); in assay [5] it was 81.5% (inactive); in assay [6] (setting [9]), 83.8%; in assay [6] (setting [10]), 81.5%. In assay [2], the Her2 level is 87% (inactive). Besides, in assay [6] (H69AR cells + 2 uM doxorubicin), the differential viability (reversal) was -2.29% (inactive). For the same compound, the inhibition in assay [7] is 1.56% (inactive); in assay [8], 0.66% (inactive).

For `Cc1nc(N2CCc3ccccc32)[nH]c(=O)c1CCC(C)C`, the viability in assay [1] was 87.5%; in assay [3], 87.5% (inactive); in assay [4], 72.3% (inactive); in assay [5], 79.1% (inactive); in assay [6] (setting [9]) it was 70%; in assay [6] (setting [10]) it was 79.1%. Further, in assay [2], the Her2 level is 89% (inactive). Further, in assay [6] (H69AR cells + 2 uM doxorubicin), the differential viability (reversal) is 9.09% (inactive). Also, the values for the inhibition in assay [7] and in assay [8] were -2.99% (inactive) and 6.17% (inactive), respectively.

On to `CCCN1CCN(CCCNC(=O)Cn2nc(-c3ccc(Cl)cc3)ccc2=O)CC1`, for which the viability in assay [1] is 86%; in assay [3], 86% (inactive); in assay [4] it was 104% (inactive); in assay [5], 101% (inactive); in assay [6] (setting [9]), 90.6%; in assay [6] (setting [10]), 101%. Also, the Her2 level in assay [2] was 93.5% (inactive). Moreover, the differential viability (reversal) in assay [6] (H69AR cells + 2 uM doxorubicin) was 10.3% (inactive). The inhibition was -2.76% (inactive) in assay [7] and 2.42% (inactive) in assay [8].

For `COc1cc(-c2nn3c(-c4cccnc4)nnc3s2)cc(OC)c1OC`, the viability is 101% in assay [1]; 101% (inactive) in assay [3]; 90.3% (inactive) in assay [4]; 92.6% (inactive) in assay [5]; 85.8% in assay [6] (setting [9]); 92.6% in assay [6] (setting [10]). Also, the Her2 level in assay [2] was 98.5% (inactive). The differential viability (reversal) in assay [6] (H69AR cells + 2 uM doxorubicin) was 6.8% (inactive). In addition, the inhibition in assay [7] is -4.87% (inactive); in assay [8] it was -4.35% (inactive).

As for `COC(=O)CN(c1nc(C)c(Cl)c(OC)n1)S(=O)(=O)c1ccc(C)cc1`, the viability was 117% in assay [1]; 117% (inactive) in assay [3]; 86.9% (inactive) in assay [4]; 84.9% (inactive) in assay [5]; 81.9% in assay [6] (setting [9]); 84.9% in assay [6] (setting [10]). For the same compound, in assay [2], the Her2 level was 104% (inactive). The differential viability (reversal) in assay [6] (H69AR cells + 2 uM doxorubicin) is 2.96% (inactive). The inhibition in assay [7] was -3.64% (inactive); in assay [8], -2.86% (inactive).

In the case of `O=C(/C=C1\NC2(CCCC2)Cc2ccccc21)N1CCOCC1`, the viability was 101% in assay [1]; 101% (inactive) in assay [3]; 98.2% (inactive) in assay [4]; 102% (inactive) in assay [5]; 85% in assay [6] (setting [9]); 102% in assay [6] (setting [10]). Further, the Her2 level in assay [2] is 85% (inactive). In assay [6] (H69AR cells + 2 uM doxorubicin), the differential viability (reversal) is 17.3% (inactive). The values for the inhibition in assay [7] and in assay [8] were -7.12% (inactive) and -3.49% (inactive), respectively.

On to `COc1ccccc1C1C(C(C)=O)=C(O)C(=O)N1CCc1ccccc1` (stereo not given), for which the viability in assay [1] is 93.5%; in assay [3], 93.5% (inactive); in assay [4], 98.1% (inactive); in assay [5], 104% (inactive); in assay [6] (setting [9]), 94.5%; in assay [6] (setting [10]), 104%. Moreover, the Her2 level in assay [2] was 102% (inactive). Also, the differential viability (reversal) in assay [6] (H69AR cells + 2 uM doxorubicin) was 9.69% (inactive). Moreover, the inhibition in assay [7] was -5.07% (inactive); in assay [8] it was 3.87% (inactive).

Turning to `O=C(CCN1CCOCC1)Nc1cccc(Br)c1`, the viability in assay [1] is 100%; in assay [3], 100% (inactive); in assay [4], 78.9% (inactive); in assay [5], 92.9% (inactive); in assay [6] (setting [9]) it was 85.2%; in assay [6] (setting [10]), 92.9%. For the same compound, the Her2 level in assay [2] is 86% (inactive). Moreover, the differential viability (reversal) in assay [6] (H69AR cells + 2 uM doxorubicin) is 7.72% (inactive). Also, the values for the inhibition in assay [7] and in assay [8] were -5.47% (inactive) and -6.56% (inactive), respectively.
